One experiment deals with U-251. The experiment can be described thus: Growth inhibition of human U251 cells after 2 days by MTT assay. It counts as functional. The conditions noted are these: U-251, 48 h.
A further experiment addresses Histone deacetylase 1 (Homo sapiens, UniProt Q13547). Briefly: Inhibition of HDAC1 using Fluor de Lys as substrate by fluorescence analysis.
The nature of experiment [1]: Antitumor activity against mouse EAC cells allografted in Swiss albino mouse assessed as decrease in tumor weight at 0.2 mmol/kg, ip administered from day 1 to day 7 every 24 hrs. The conditions noted are these: Ehrlich. It counts as functional. In short, it runs like this:
(§1)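 EAC cells kept by intraperitoneal passage in Swiss albino mice (18-20 g, 10 weeks) every 10 days; 9-day-old cells in isotonic saline adjusted to 10×10^6 cells/mL, 0.1 mL per 10 g injected ip on day 0. Seven daily ip doses in PBS pH 7.2 (0.1 mL/10 g), days 1-7; vehicle control. Day 8 sacrifice after 6 h fast.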

A further experiment concerns HCT-116. Briefly: Growth inhibition of human HCT116 cells after 2 days by MTT assay. The class given is functional. The conditions noted are these: HCT-116, 48 h; for CC50: read-out: LC50 (the source's name).
The nature of experiment [2]: Antitumor activity against mouse EAC cells allografted in Swiss albino mouse assessed as decrease in tumor cell at 0.2 mmol/kg, ip administered from day 1 to day 7 every 24 hrs. It counts as functional. The conditions noted are these: Ehrlich. In short, it runs like this: as §1

Chain of Histone deacetylase 1 (Q13547 whole entry): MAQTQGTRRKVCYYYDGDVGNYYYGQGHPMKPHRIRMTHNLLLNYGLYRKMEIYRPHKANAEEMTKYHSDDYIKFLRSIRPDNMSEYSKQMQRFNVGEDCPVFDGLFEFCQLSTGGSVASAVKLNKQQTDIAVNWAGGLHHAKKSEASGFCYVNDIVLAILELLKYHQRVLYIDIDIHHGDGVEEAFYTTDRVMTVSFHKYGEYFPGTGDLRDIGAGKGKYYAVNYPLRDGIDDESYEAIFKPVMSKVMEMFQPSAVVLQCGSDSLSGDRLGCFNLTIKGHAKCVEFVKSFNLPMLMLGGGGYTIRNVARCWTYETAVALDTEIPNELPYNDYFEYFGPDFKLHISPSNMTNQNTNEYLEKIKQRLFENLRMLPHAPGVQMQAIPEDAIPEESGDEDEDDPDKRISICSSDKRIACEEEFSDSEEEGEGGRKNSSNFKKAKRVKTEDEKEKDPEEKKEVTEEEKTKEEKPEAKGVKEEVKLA

For the molecule `Nc1ccccc1NC(=O)CCCNCC(=O)Nc1ccc(Br)cc1`, in the experiment on U-251, the GI50 – broadly, the concentration giving 50% growth inhibition – is 10.4 µM; the LC50 (concentration killing 50% of cells) was over 100 µM; the TGI (in general, the concentration giving total growth inhibition) amounted to 80 µM. The IC50 – broadly, the concentration at which inhibition is half-maximal – at Histone deacetylase 1 worked out at 1.7 µM. For the same molecule, the inhibition in vivo – broadly, the relative decrease from the control value, in per cent – at 200 µmol/kg in experiment [1] worked out at 73.8%. Also, in the experiment on HCT-116, growth was halved (GI50) at 7.7 µM, the TGI is 55.5 µM and the CC50 was over 100 µM. The inhibition in vivo at 200 µmol/kg in experiment [2] came out at 68.7%.
As to `Nc1ccccc1NC(=O)CCCNCC(=O)Nc1ccccc1`, in the experiment with U-251, the GI50 is over 100 µM, the LC50 (concentration killing 50% of cells) is over 100 µM and the TGI is over 100 µM. The IC50 against Histone deacetylase 1 worked out at 9.2 µM. Further, the inhibition in vivo at 200 µmol/kg in experiment [1] is 25%. Moreover, in the experiment on HCT-116, the GI50 was 70.4 µM, the TGI is over 100 µM and the CC50 was over 100 µM. Besides, the inhibition in vivo at 200 µmol/kg in experiment [2] worked out at 19.1%.
Consider `Nc1ccccc1NC(=O)CCCNCC(=O)Nc1ccccc1Cl`, for which, in the experiment with U-251, growth was halved (GI50) at 28.6 µM, the LC50 (concentration killing 50% of cells) was over 100 µM and the TGI is over 100 µM. Also, the IC50 at Histone deacetylase 1 amounted to 2.9 µM. The inhibition in vivo at 200 µmol/kg in experiment [1] amounted to 21.4%. Also, in the experiment on HCT-116, the GI50 is 21.8 µM, the TGI was over 100 µM and the CC50 is over 100 µM. In addition, the inhibition in vivo at 200 µmol/kg in experiment [2] stood at 12.7%.
Consider `Nc1ccccc1NC(=O)CCCNCC(=O)Nc1cccc(Cl)c1`, for which, in the experiment on U-251, it took 19.5 µM to inhibit growth by half (GI50), the LC50 (concentration killing 50% of cells) is over 100 µM and the TGI was over 100 µM. At Histone deacetylase 1, this molecule had an IC50 of 1.8 µM. In addition, the inhibition in vivo at 200 µmol/kg in experiment [1] came out at 32.1%. In addition, in the experiment on HCT-116, the GI50 was found to be 11.6 µM, the TGI is 75 µM and the CC50 was over 100 µM. For the same molecule, in experiment [2], the inhibition in vivo at 200 µmol/kg is 22.5%.
For `Nc1ccccc1NC(=O)CCCNCC(=O)Nc1ccc(Cl)cc1`, in the experiment with U-251, the GI50 was found to be 11.4 µM, the LC50 (concentration killing 50% of cells) was over 100 µM and the TGI was determined as 75 µM. This molecule yielded an IC50 against Histone deacetylase 1 of 1.4 µM. The inhibition in vivo at 200 µmol/kg in experiment [1] worked out at 72.7%. Also, in the experiment on HCT-116, growth was halved (GI50) at 5.5 µM, the TGI came to 45 µM and the CC50 is over 100 µM. In experiment [2], the inhibition in vivo at 200 µmol/kg was 75%.
In the experiment on U-251, `Nc1ccccc1NC(=O)CCCNCC(=O)Nc1ccccc1[N+](=O)[O-]` came in with a GI50 of 32 µM, an LC50 (concentration killing 50% of cells) of over 100 µM and a TGI of over 100 µM. For the same molecule, at Histone deacetylase 1, the IC50 worked out at 3.1 µM. Further, the inhibition in vivo at 200 µmol/kg in experiment [1] came out at 41.3%. Further, in the experiment with HCT-116, halving of growth (GI50) required 2.8 µM, the total growth inhibition concentration (TGI) was found to be 32 µM and the CC50 was over 100 µM. The inhibition in vivo at 200 µmol/kg in experiment [2] is 10.5%.
In the experiment with U-251, `Nc1ccccc1NC(=O)CCCNCC(=O)Nc1cccc([N+](=O)[O-])c1` displayed a GI50 of 15 µM, an LC50 (concentration killing 50% of cells) of over 100 µM and a TGI of 93.5 µM. This molecule gave an IC50 against Histone deacetylase 1 of 2.3 µM. The inhibition in vivo at 200 µmol/kg in experiment [1] was 40.6%. Further, in the experiment with HCT-116, the GI50 came out at 0.9 µM, the TGI worked out at 22.5 µM and the CC50 is over 100 µM. In addition, in experiment [2], the inhibition in vivo at 200 µmol/kg is 36%.
Regarding `Nc1ccccc1NC(=O)CCCNCC(=O)Nc1ccc([N+](=O)[O-])cc1`, in the experiment on U-251, the GI50 stood at 9.4 µM, the LC50 (concentration killing 50% of cells) is over 100 µM and total growth inhibition (TGI) required 66 µM. For the same molecule, at Histone deacetylase 1, half-maximal inhibition (IC50) was put at 0.9 µM. The inhibition in vivo at 200 µmol/kg in experiment [1] worked out at 78.5%. Moreover, in the experiment on HCT-116, the GI50 turned out to be 0.6 µM, the TGI amounted to 8.5 µM and the CC50 is over 100 µM. In addition, the inhibition in vivo at 200 µmol/kg in experiment [2] worked out at 76.5%.
Take `COc1ccc(NC(=O)CNCCCC(=O)Nc2ccccc2N)cc1`: in the experiment on U-251, halving of growth (GI50) required 34 µM, the LC50 (concentration killing 50% of cells) is over 100 µM and the TGI was over 100 µM. This molecule had an IC50 on Histone deacetylase 1 of 3.6 µM. For the same molecule, in experiment [1], the inhibition in vivo at 200 µmol/kg was determined as 63.8%. Further, in the experiment with HCT-116, the GI50 came to 8.6 µM, net growth stopped (TGI) at 44 µM and the CC50 is over 100 µM. Further, in experiment [2], the inhibition in vivo at 200 µmol/kg stood at 63.3%.

Values taken from ChEMBL document CHEMBL2034971, “Appraisal of GABA and PABA as linker: design and synthesis of novel benzamide based histone deacetylase inhibitors” (Eur J Med Chem, 2012).
